According to ChEMBL document CHEMBL1125932 (1991):
Converted amounts (≈) assume the structure as drawn.

Columns and labels:
Assay type in all cases: functional
[1] = system: ESM; assay: Concentration required to inhibit HSV-1 (KOS) induced cytopathogenicity in ESM cells by 50%; settings: Homo sapiens; read-out: MIC
Outline: (§1)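 Embryonic skin-muscle (ESM) cell cultures were infected with 100 CCID50 of virus (1 CCID50 being the infective dose for 50% of cultures).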

[2] = system: ESM; assay: Concentration required to cause 50% reduction in cellular DNA synthesis in ESM cells; settings: Homo sapiens; read-out: MIC
Outline: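 In ESM cells, cellular DNA synthesis was monitored by incorporation of [methyl-3H]dThd. The value is the concentration causing a 50% reduction in incorporation.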

[3] = system: ESM; assay: Concentration required to inhibit HSV-1 (McIntyre) induced cytopathogenicity in ESM cells by 50%; settings: Homo sapiens; read-out: MIC; outline: as §1
[4] = system: ESM; assay: Concentration required to inhibit TK-HSV-1 ([…]) induced cytopathogenicity in ESM cells by 50%; settings: Homo sapiens; outline: as §1
[5] = system: HEL; assay: Concentration required to inhibit VZV (YS) induced cytopathogenicity in HEL cells by 50%; settings: Homo sapiens; read-out: MIC
[6] = system: ESM; assay: Concentration required to inhibit HSV-2(G) induced cytopathogenicity in ESM cells by 50%; settings: Homo sapiens; read-out: MIC; outline: as §1
[7] = system: ESM; assay: Concentration required to inhibit HSV-2(lyons) induced cytopathogenicity in ESM cells by 50%; settings: Homo sapiens; read-out: MIC; outline: as §1
[8] = system: HEL; assay: Concentration required to inhibit TK-VZV (YSR) induced cytopathogenicity in HEL cells by 50%; settings: Homo sapiens
[9] = system: HEL; assay: Concentration required to inhibit VZV (oka) induced cytopathogenicity in HEL cells by 50%; settings: Homo sapiens; read-out: MIC
[10] = system: HEL; assay: Concentration required to cause 50% reduction in HEL cell growth; settings: Homo sapiens
[11] = system: HEL; assay: Concentration required to inhibit CMV (Davis) induced cytopathogenicity in HEL cells by 50%; settings: Homo sapiens
[12] = system: ESM; assay: Concentration required to cause a microscopically detectable alteration of normal cell morphology in ESM cells; settings: Homo sapiens
Outline: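 ESM cells were examined under the microscope. The value is the minimum concentration causing a microscopically detectable change in normal cell morphology.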

[13] = system: HEL; assay: Concentration required to inhibit TK-VZV (07-1) induced cytopathogenicity in HEL cells by 50%; settings: Homo sapiens; read-out: MIC
[14] = system: ESM; assay: Concentration required to inhibit TK-HSV-1 (B2006) induced cytopathogenicity in ESM cells by 50%; settings: Homo sapiens; outline: as §1
[15] = system: ESM; assay: Concentration required to inhibit HSV-1 (F) induced cytopathogenicity in ESM cells by 50%; settings: Homo sapiens; read-out: MIC; outline: as §1
[16] = system: HEL; assay: Concentration required to inhibit CMV (AD-169) induced cytopathogenicity in HEL cells by 50%; settings: Homo sapiens; read-out: MIC
[17] = system: ESM; assay: Concentration required to inhibit VV induced cytopathogenicity in ESM cells by 50%; settings: Homo sapiens; outline: as §1
[18] = system: ESM; assay: Concentration required to inhibit HSV-2(196) induced cytopathogenicity in ESM cells by 50%; settings: Homo sapiens; read-out: MIC; outline: as §1
[19] = system: ESM; assay: Concentration required to inhibit VV induced cytopathogenicity in ESM cells by 50%.; settings: Homo sapiens; outline: as §1
[20] = system: HEL; assay: Concentration required to cause 50% reduction in HEL cell growth.; settings: Homo sapiens; read-out: MIC

SMILES | 50% inhibitory concentration against virus-induced cytopathogenicity (EC50) [1] [µg/mL] | IC50 (DNA synthesis inhibition) [2] [µg/mL] | EC50 for inhibiting virus-induced cytopathogenicity [3] [µg/mL] | MIC [4] [µg/mL] | EC50 [5] [µg/mL] | EC50 [6] [µg/mL] | EC50 (50% inhibition of virus cytopathogenicity) [7] [µg/mL] | MIC [8] [µg/mL] | EC50 [9] [µg/mL] | MIC [10] [µg/mL] | MIC [11] [µg/mL] | MIC [12] [µg/mL] | EC50 [13] [µg/mL] | MIC [14] [µg/mL] | EC50 [15] [µg/mL] | EC50 [16] [µg/mL] | MIC [17] [µg/mL] | EC50 [18] [µg/mL] | MIC [19] [µg/mL] | 50% cell growth inhibitory concentration (CC50) [20] [µg/mL]
Cc1cn2c(O)c3ncn(C4O[C@H](CO)[C@@H](O)[C@H]4O)c3nc2n1 (some centres not stated) | > 400 | 150 (≈ 467 µM) | > 400 | > 400 | > 200 | > 400 | > 400 | > 200 | > 200 | > 200 | > 200 | > 400 | > 200 | > 400 | > 400 | > 200 | > 400 | > 400 |  | 
OCC(CO)OCn1cnc2c(O)n3ccnc3nc21 | 0.7 | > 200 | 0.7 | 150 (≈ 537 µM) | > 400 | 2 (≈ 7.16 µM) | 0.7 | 300 (≈ 1070 µM) | 400 (≈ 1430 µM) |  | 200 (≈ 716 µM) | > 400 | 400 (≈ 1430 µM) | > 400 | 0.7 (≈ 2.51 µM) | 150 (≈ 537 µM) |  | 2 (≈ 7.16 µM) | > 400 | > 200
Cc1cn2c(O)c3ncn(COC(CO)CO)c3nc2n1 | 0.07 | > 200 | 0.07 | 20 (≈ 68.2 µM) | 10 (≈ 34.1 µM) | 0.07 (≈ 0.239 µM) | 0.07 | 50 (≈ 170 µM) | 4 (≈ 13.6 µM) |  | 5 (≈ 17 µM) | > 400 | 15 (≈ 51.1 µM) | 200 (≈ 682 µM) | 0.07 (≈ 0.239 µM) | 4 (≈ 13.6 µM) |  | 0.07 (≈ 0.239 µM) | > 400 | > 200
OC[C@H]1OC(n2cnc3c(O)n4ccnc4nc32)[C@H](O)[C@@H]1O (some centres not stated) | > 400 | 150 (≈ 488 µM) | > 400 | > 400 | > 400 | > 400 | > 400 | > 400 | > 400 | > 200 | 400 (≈ 1300 µM) | > 400 | > 400 | > 400 | > 400 | 400 (≈ 1300 µM) | > 400 | > 400 |  | 
OCCOCn1cnc2c(O)n3ccnc3nc21 | 20 | > 200 | 20 | > 400 | > 400 | 20 (≈ 80.2 µM) | 10 | > 400 | > 400 |  | > 400 | > 400 | > 400 | > 400 | 4 (≈ 16 µM) | > 400 |  | 70 (≈ 281 µM) | > 400 | > 200
Nc1nc2c(ncn2COC(CO)CO)c(=O)[nH]1 [GANCICLOVIR] |  |  |  | 1 (≈ 3.92 µM) |  |  |  |  |  |  | 1 (≈ 3.92 µM) | > 400 |  | 7 (≈ 27.4 µM) |  |  |  |  | 20 (≈ 78.4 µM) | 
CCOC(Cn1c(N)nc2c(ncn2COCCO)c1=O)OCC | > 400 | > 200 | > 400 | > 400 | > 400 | > 400 | 20 | > 400 | > 400 |  | > 400 | > 400 | > 400 | > 400 | 70 (≈ 205 µM) | > 400 |  | 20 (≈ 58.6 µM) | > 400 | > 200
Cc1cn2c(O)c3ncn(COCCO)c3nc2n1 | 0.7 | > 200 | 1 | > 400 | 25 (≈ 95 µM) | 2 (≈ 7.6 µM) | 0.4 | > 400 | 20 (≈ 76 µM) |  | > 400 | > 400 | 400 (≈ 1520 µM) | > 400 | 0.7 (≈ 2.66 µM) | 200 (≈ 760 µM) |  | 0.7 (≈ 2.66 µM) | > 400 | > 200
CCOC(Cn1c(N)nc2c(ncn2COC(CO)CO)c1=O)OCC | 70 | > 100 | 20 | > 400 | > 400 | 70 (≈ 188 µM) | 20 | > 400 | > 400 |  | > 400 | > 400 | > 400 | > 400 | 20 (≈ 53.9 µM) | > 400 |  | 70 (≈ 188 µM) | > 400 | > 200
Nc1nc2c(ncn2COCCO)c(=O)[nH]1 [ACYCLOVIR] |  |  |  | 40 (≈ 178 µM) |  |  |  |  |  |  | 15 (≈ 66.6 µM) | 400 (≈ 1780 µM) |  | 100 (≈ 444 µM) |  |  |  |  | > 200 | 
CCOC(Cn1c(N)nc2c(ncn2C2O[C@H](CO)[C@@H](O)[C@H]2O)c1=O)OCC (some centres not stated) | > 400 | > 200 | 100 | > 400 | > 200 | > 400 | 100 | > 200 | > 200 |  | > 400 | > 400 | > 200 | > 400 | 100 (≈ 250 µM) | > 400 |  | > 400 | > 400 | > 200
